Data: ChEMBL document CHEMBL5252518, “Correlation of in Situ Oxazolidine Formation with Highly Synergistic Cytotoxicity and DNA Cross-Linking in Cancer Cells from Combinations of Doxorubicin and Formaldehyde” (J Med Chem, 2016)
Active and inactive are the calls of the source. No cut-off for these calls is given here.

Columns and labels:
DNA [1] = experiment: Induction of DNA interstrand cross-linking in hydrogen peroxide induced human NCI/ADR-RES cells assessed as decrease in comet tail density at 10 uM incubated for 90 mins by comet assay; format: functional, cell-based
DNA [2] = experiment: Induction of DNA (unknown origin) expressed in Escherichia coli DH5alpha interstrand cross-linking assessed as inhibition of NotI-induced DNA digestion at 1.5 to 8 uM incubated for 30 mins by agarose gel electrophoresis based restriction endonuclease digestion assay; format: functional; conditions: dose 1.5-8 µM
[3] = Genotoxicity in doxorubicin-sensitive human MIA PaCa-2 cells assessed as increase in tail DNA density at 250 uM incubated for 90 mins by comet assay; format: toxicity, cell-based; conditions: mia paca-2, 1.5 h
How it was run: (§1)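 Alkaline single-cell gel electrophoresis (comet) assay. A bulk population of cells was trypsinized, then split into treatment groups and treated in suspension for 90 min. After the drug was removed, cells were promptly embedded in agarose, lysed and electrophoresed under alkaline conditions. Gels were then stained, and the stain density in the comet tail was scored as DNA strand-break content.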

[4] = Genotoxicity in doxorubicin-sensitive human MIA PaCa-2 cells assessed as increase in tail DNA density at 10 uM incubated for 90 mins by comet assay; format: toxicity, cell-based; conditions: mia paca-2, 1.5 h; how it was run: as §1
MIA PaCa-2 [5] = experiment: Cytotoxicity against doxorubicin-sensitive human MIA PaCa-2 cells assessed as inhibition of cell growth incubated for 90 mins by crystal violet staining assay; format: functional, cell-based; conditions: MIA PaCa-2, 1.5 h
NCI/ADR-RES [6] = experiment: Cytotoxicity against doxorubicin-resistant human NCI/ADR-RES cells assessed as inhibition of cell growth incubated for 90 mins by crystal violet staining assay; format: functional, cell-based; conditions: 1.5 h
DNA [7] = experiment: Induction of DNA (unknown origin) expressed in Escherichia coli DH5alpha interstrand cross-linking assessed as inhibition of NdeI-induced DNA digestion at 1.5 to 8 uM incubated for 30 mins by agarose gel electrophoresis based restriction endonuclease digestion assay; format: functional; conditions: dose 1.5-8 µM
[8] = Genotoxicity in doxorubicin-resistant human NCI/ADR-RES cells assessed as increase in tail DNA density at 250 uM incubated for 90 mins by comet assay; format: toxicity, cell-based; conditions: 1.5 h; how it was run: as §1
[9] = Genotoxicity in doxorubicin-resistant human NCI/ADR-RES cells assessed as increase in tail DNA density at 10 uM incubated for 90 mins by comet assay; format: toxicity, cell-based; conditions: 1.5 h; how it was run: as §1
MIA PaCa-2 [10] = experiment: Cytotoxicity against doxorubicin-sensitive human MIA PaCa-2 cells assessed as inhibition of cell growth incubated for 30 mins by crystal violet staining assay; conditions: MIA PaCa-2, 0.5 h
[11] = Genotoxicity in doxorubicin-sensitive human MIA PaCa-2 cells assessed as increase in DNA damage at 100 uM incubated for 90 mins by comet assay; format: toxicity, cell-based; conditions: mia paca-2, 1.5 h
How it was run: (§2)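 Cells were trypsinized as one bulk population, split into treatment groups and drug-treated in suspension for 90 min. They were then promptly embedded in agarose, lysed and electrophoresed under alkaline conditions (alkaline single-cell gel electrophoresis). After staining, DNA strand breaks were scored as comet tail stain density.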

[12] = Genotoxicity in doxorubicin-resistant human NCI/ADR-RES cells assessed as increase in DNA damage at 100 uM incubated for 90 mins by comet assay; format: toxicity, cell-based; conditions: 1.5 h; how it was run: as §2
NCI/ADR-RES [13] = experiment: Induction of DNA damage in hydrogen peroxide induced human NCI/ADR-RES cells assessed as increase in comet tail density at 100 uM incubated for 90 mins by comet assay; format: functional, cell-based
MIA PaCa-2 [14] = experiment: Synergistic cytotoxicity against doxorubicin-sensitive human MIA PaCa-2 cells assessed as cell survival incubated for 90 mins in presence of formaldehyde by crystal violet staining assay; format: functional; conditions: 1.5 h
MIA PaCa-2 [15] = experiment: Synergistic cytotoxicity against doxorubicin-sensitive human MIA PaCa-2 cells assessed as fold change in IC50 incubated for 90 mins in presence of formaldehyde by crystal violet staining assay; format: functional; conditions: 1.5 h
NCI/ADR-RES [16] = experiment: Cytotoxicity against doxorubicin-resistant human NCI/ADR-RES cells assessed as inhibition of cell growth incubated for 30 mins by crystal violet staining assay; format: functional, cell-based; conditions: 0.5 h
MIA PaCa-2 [17] = experiment: Synergistic cytotoxicity against doxorubicin-sensitive human MIA PaCa-2 cells assessed as combination index incubated for 90 mins in presence of formaldehyde by crystal violet staining assay; format: functional; conditions: 1.5 h
NCI/ADR-RES [18] = experiment: Synergistic cytotoxicity against doxorubicin-resistant human NCI/ADR-RES cells assessed as combination index incubated for 90 mins in presence of formaldehyde by crystal violet staining assay; conditions: 1.5 h
NCI/ADR-RES [19] = experiment: Synergistic cytotoxicity against doxorubicin-resistant human NCI/ADR-RES cells assessed as fold change in IC50 incubated for 90 mins in presence of formaldehyde by crystal violet staining assay; conditions: 1.5 h
NCI/ADR-RES [20] = experiment: Synergistic cytotoxicity against doxorubicin-resistant human NCI/ADR-RES cells assessed as fold change in IC50 incubated for 30 mins in presence of formaldehyde by crystal violet staining assay; conditions: 0.5 h
NCI/ADR-RES [21] = experiment: Synergistic cytotoxicity against doxorubicin-resistant human NCI/ADR-RES cells assessed as fold change in IC50 incubated for 90 mins in presence of formaldehyde low concentration by crystal violet staining assay; conditions: 1.5 h
[22] = Half life of compound; format: physicochemical
NCI/ADR-RES [23] = experiment: Cytotoxicity against doxorubicin-resistant human NCI/ADR-RES cells assessed as inhibition of cell growth incubated for 3 hrs by crystal violet staining assay; format: functional, cell-based
MIA PaCa-2 [24] = experiment: Synergistic cytotoxicity against doxorubicin-sensitive human MIA PaCa-2 cells assessed as inhibition of cell growth incubated for 90 mins in presence of epirubicin by crystal violet staining assay; conditions: MIA PaCa-2, 1.5 h
NCI/ADR-RES [25] = experiment: Cytotoxicity against doxorubicin-resistant human NCI/ADR-RES cells assessed as inhibition of cell growth incubated for 3 hrs in presence of pig liver esterase by crystal violet staining assay; format: functional, cell-based
NCI/ADR-RES [26] = experiment: Cytotoxicity against doxorubicin-resistant human NCI/ADR-RES cells assessed as fold change in IC50 incubated for 3 hrs in presence of pig liver esterase by crystal violet staining assay; format: functional
NCI/ADR-RES [27] = experiment: Cytotoxicity against doxorubicin-resistant human NCI/ADR-RES cells assessed as fold change in IC50 incubated for 3 hrs in presence of pig liver esterase by crystal violet staining assay relative to Doxsaliform; format: functional
[28] = Prodrug conversion in pig liver assessed as esterase-mediated Doxazolidine formation by measuring its half life at 1 uM by HPLC analysis; format: ADME, tissue-based, Sus scrofa
MIA PaCa-2 [29] = experiment: Synergistic cytotoxicity against doxorubicin-sensitive human MIA PaCa-2 cells assessed as inhibition of cell growth incubated for 90 mins in presence of formaldehyde by crystal violet staining assay; format: functional, cell-based; conditions: MIA PaCa-2, 1.5 h

Compound | Activity (DNA [2]) | IC50 (MIA PaCa-2 [5]; read-out: IC50) [µM] | IC50 (MIA PaCa-2 [5]; read-out: pIC50 (converted)) [µM] | IC50 (NCI/ADR-RES [6]; read-out: IC50) [µM] | IC50 (NCI/ADR-RES [6]; read-out: pIC50 (converted)) [µM] | Activity (DNA [7]) | IC50 (MIA PaCa-2 [10]) [µM] | Activity [11] | Activity [12] | Activity (NCI/ADR-RES [13]) | IC50 (NCI/ADR-RES [16]) [µM] | IC50 (NCI/ADR-RES [23]) [µM] | other results
COc1cccc2c1C(=O)c1c(O)c3c(c(O)c1C2=O)C[C@@](O)(C(=O)CO)C[C@@H]3O[C@H]1C[C@@H]2NCO[C@@H]2[C@H](C)O1 [DOXAZOLIDINE] | Active | 0.022 | 0.02 | 0.048 | 0.0501 | Active | 51 |  |  |  |  |  | Activity (DNA [1]): Active; Activity [3]: Non-Toxic; Activity [4]: Non-Toxic; Activity [8]: Non-Toxic; Activity [9]: Non-Toxic
COc1cccc2c1C(=O)c1c(O)c3c(c(O)c1C2=O)C[C@@](O)(C(=O)CO)C[C@@H]3O[C@H]1C[C@H](N)[C@H](O)[C@H](C)O1 [DOXORUBICIN] | Active | 66 | 63.1 | 0.62 | 0.617 | Active | 4 | Toxic | Toxic | Active | 220 |  | Activity (MIA PaCa-2 [14]): 75%; fold change (FC) (MIA PaCa-2 [15]): 3.5; CI (MIA PaCa-2 [17]): 0.4; CI (NCI/ADR-RES [18]): 0.02; fold change (FC) (NCI/ADR-RES [19]): 55; fold change (FC) (NCI/ADR-RES [20]): 9; fold change (FC) (NCI/ADR-RES [21]): 2.5
COc1cccc2c1C(=O)c1c(O)c3c(c(O)c1C2=O)C[C@@](O)(C(=O)CO)C[C@@H]3O[C@H]1C[C@H](NCNC(=O)c2ccccc2O)[C@H](O)[C@H](C)O1 |  |  |  |  |  |  |  |  |  |  |  | 800 | half-life [22]: 57 min
C=O [FORMALDEHYDE] |  | 610 | 631 | 530 | 501 |  |  |  |  |  | 600 |  | IC50 (MIA PaCa-2 [24]): 0.5 µM
CCCCCOC(=O)Nc1ccc(COC(=O)N2CO[C@@H]3[C@H](C)O[C@@H](O[C@H]4C[C@](O)(C(=O)CO)Cc5c(O)c6c(c(O)c54)C(=O)c4c(OC)cccc4C6=O)C[C@@H]32)cc1 |  |  |  |  |  |  |  |  |  |  |  | 2 | IC50 (NCI/ADR-RES [25]): 0.003 µM; fold change (FC) (NCI/ADR-RES [26]): 30; fold change (FC) (NCI/ADR-RES [27]): 25; t1/2 [28]: 24 min
COc1cccc2c1C(=O)c1c(O)c3c(c(O)c1C2=O)C[C@@](O)(C(=O)CO)C[C@@H]3O[C@H]1C[C@H](N)[C@@H](O)[C@H](C)O1 [EPIRUBICIN] |  | > 100 |  | 0.63 | 0.631 |  |  | Toxic | Toxic | Active |  |  | IC50 (MIA PaCa-2 [29]): 0.5 µM
